Measured values: ChEMBL document CHEMBL4028856, “Discovery of Small Molecules Targeting the Synergy of Cardiac Transcription Factors GATA4 and NKX2-5” (J Med Chem, 2017)
Active and inactive are the calls of the source. The calls are words filed in the database; no cut-off is given here.

Experiments:
[1] = biological target: Transcription factor GATA-4 (Mus musculus) (UniProt Q08369); assay: Inhibition of binding of mouse GATA4 to [32P]-double stranded oligonucleotide expressed in African green monkey COS-1 cells at 50 uM preincubated for 10 mins followed by [32P]-double stranded oligonucleotide addition measured after 20 mins by EMSA method; format: cell-based
Transcription factor GATA-4 (Mus musculus), sequence (Q08369 whole entry): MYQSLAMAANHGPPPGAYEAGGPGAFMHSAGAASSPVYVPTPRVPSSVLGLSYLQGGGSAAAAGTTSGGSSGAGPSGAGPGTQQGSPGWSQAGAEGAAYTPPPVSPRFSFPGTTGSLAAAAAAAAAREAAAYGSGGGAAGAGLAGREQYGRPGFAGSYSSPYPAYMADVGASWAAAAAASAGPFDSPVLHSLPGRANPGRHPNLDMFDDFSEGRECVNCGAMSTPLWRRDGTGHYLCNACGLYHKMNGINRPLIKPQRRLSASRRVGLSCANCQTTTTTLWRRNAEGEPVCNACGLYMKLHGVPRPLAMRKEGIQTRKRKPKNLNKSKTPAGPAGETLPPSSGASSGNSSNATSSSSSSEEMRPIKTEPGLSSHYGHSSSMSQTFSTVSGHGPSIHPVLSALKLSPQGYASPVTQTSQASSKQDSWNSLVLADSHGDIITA
Procedure, shortened: (§1)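 Nuclear extracts from COS-1 cells transfected with pMT2-GATA4 or pMT2-NKX2-5 (harvested 48 h) preincubated 10 min with 50 μM compound, then 20 min with 32P-labeled GATA4- or NKX2-5-site probe; native 5% PAGE, phosphorimager quantitation; antibody supershift controls; mean ± SD, n = 3–5.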

GATA4/NKX2-5 = GATA4/NKX2-5 (Mus musculus, UniProt P42582+Q08369); assay: Inhibition of mouse GATA4/NKX2-5 transcriptional synergy expressed in African green monkey COS-1 cells measured after 30 hrs by dual luciferase reporter gene assay; format: cell-based
GATA4/NKX2-5, sequence (Q08369 whole entry): as above
GATA4/NKX2-5, sequence (P42582 whole entry): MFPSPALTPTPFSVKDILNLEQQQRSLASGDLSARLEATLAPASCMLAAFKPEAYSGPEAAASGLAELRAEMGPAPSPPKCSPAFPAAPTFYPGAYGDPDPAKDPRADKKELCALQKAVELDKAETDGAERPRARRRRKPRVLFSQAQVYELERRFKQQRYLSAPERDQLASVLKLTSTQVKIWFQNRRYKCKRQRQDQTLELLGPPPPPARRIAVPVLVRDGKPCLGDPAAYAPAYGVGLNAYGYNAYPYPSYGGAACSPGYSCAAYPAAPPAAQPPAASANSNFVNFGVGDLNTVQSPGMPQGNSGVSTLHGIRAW
Procedure, shortened: (§2)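 COS-1 cells co-transfected (Fugene 6, DNA:reagent 1:3) with p3xNKE-luc, Renilla pRL-TKd238 control, and pMT2-GATA4, pMT2-NKX2-5, both, or empty pMT2; DNA balanced with pMT2. Compounds added 6 h post-transfection in 0.1% DMSO, medium renewed at 24 h, lysis at 30 h. Dual-luciferase read-out, firefly/Renilla normalized to vehicle; duplicate wells.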

[2] = biological target: Homeobox protein Nkx-2.5 (Mus musculus) (UniProt P42582); assay: Inhibition of binding of mouse NKX2-5 to [32P]-double stranded oligonucleotide expressed in African green monkey COS-1 cells at 50 uM preincubated for 10 mins followed by [32P]-double stranded oligonucleotide addition measured after 20 mins by EMSA method; format: cell-based; procedure, shortened: as §1
Homeobox protein Nkx-2.5 (Mus musculus), sequence (P42582 whole entry): as above

[3] = biological target: T1, GATA4/NKX2-5 (Mus musculus) (UniProt Q08369+P42582); conditions: 10 uM
[4] = biological target: T2, GATA4/NKX2-5 (Rattus norvegicus) (UniProt P46152+O35767); assay: Activation of GATA4/NKX2-5 interaction in neonatal rat ventricular cardiomyocytes assessed as increase in basal mRNA level of BNP at 100 uM after 24 hrs by real-time PCR analysis relative to control
Procedure, shortened: (§3)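 Neonatal rat ventricular myocytes (2–4-day-old Sprague-Dawley or Wistar), preplated, seeded on 6-well plates, moved to complete serum-free medium next day and cultured 24 h. Compounds (10–100 μM) added 1 h before 100 nM endothelin-1 or none; ANP and BNP mRNA quantified by RT-PCR at 24 h, normalized to 18S RNA, relative to vehicle; mean ± SD, n = 3–6.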

[5] = biological target: Transcription factor GATA-4 (Mus musculus) (UniProt Q08369); assay: Inhibition of mouse GATA4-driven transactivation of luciferase reporter construct containing BNP minimal promoter with tandem GATA-site on -90 bp expressed in African green monkey COS-1 cells after 30 hrs by luminometer; format: cell-based
Procedure, shortened: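 COS-1 cells co-transfected with firefly luciferase driven by BNP minimal or −90 bp BNP promoter, Renilla pRL-TKd238, and pMT2-GATA4 or empty pMT2. Compounds added 6 h post-transfection in 0.1% DMSO, refreshed with medium at 24 h; lysis at 30 h; dual-luciferase, firefly/Renilla normalized to vehicle; triplicate wells.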

[6] = Induction of necrosis in endothelin-1 induced neonatal rat ventricular cardiomyocytes assessed as release of adenylate kinase at 50 uM measured after 24 hrs by bioluminescence assay; format: cell-based; conditions: cardiac muscle cell
Procedure, shortened: (§4)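 Neonatal rat cardiomyocytes treated 24 h at 50 μM; adenylate kinase released into medium measured by ToxiLight bioluminescence on a luminometer; relative to vehicle, mean ± SD, n = 3.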

[7] = Induction of apoptosis in endothelin-1 induced neonatal rat ventricular cardiomyocytes at 50 uM measured after 24 hrs by TUNEL assay; format: cell-based; conditions: cardiac muscle cell
Procedure, shortened: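 Neonatal rat cardiomyocytes on 8-well chamber slides treated 24 h at 50 μM; apoptotic cells detected by TUNEL with peroxidase in situ kit.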

[8] = biological target: Transcription factor GATA-4 (Rattus norvegicus) (UniProt P46152); assay: Inhibition of binding of GATA4 to [32P]-double stranded oligonucleotide in neonatal rat ventricular cardiomyocytes at 50 uM measured after 24 hrs by EMSA method
Transcription factor GATA-4 (Rattus norvegicus), sequence (P46152 whole entry): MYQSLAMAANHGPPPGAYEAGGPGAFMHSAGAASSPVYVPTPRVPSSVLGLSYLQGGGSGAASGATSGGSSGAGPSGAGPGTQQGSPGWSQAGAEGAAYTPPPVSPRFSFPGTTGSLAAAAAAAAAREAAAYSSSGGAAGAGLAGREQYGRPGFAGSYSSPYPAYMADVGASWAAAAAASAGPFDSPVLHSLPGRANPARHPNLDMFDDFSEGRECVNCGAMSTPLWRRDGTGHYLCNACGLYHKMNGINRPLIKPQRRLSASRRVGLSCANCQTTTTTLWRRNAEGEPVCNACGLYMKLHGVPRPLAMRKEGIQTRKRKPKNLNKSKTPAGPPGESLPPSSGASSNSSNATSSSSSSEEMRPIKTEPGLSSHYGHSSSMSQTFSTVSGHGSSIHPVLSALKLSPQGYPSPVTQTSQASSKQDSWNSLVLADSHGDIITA
Procedure, shortened: (§5)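 Neonatal rat cardiomyocytes treated 24 h with 50 μM; nuclear extracts incubated 20 min with [α-32P]dCTP Klenow-labeled GATA4- or NKX2-5-site oligonucleotide in HEPES/NaCl/KCl/MgCl2 buffer with poly(dI-dC); 5% native PAGE, phosphorimager; supershift with anti-GATA4/NKX2-5; relative to vehicle, mean ± SD, n = 3–5.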

[9] = biological target: T1, GATA4/NKX2-5 (Mus musculus); assay: Inhibition of mouse GATA4/NKX2-5 transcriptional synergy expressed in African green monkey COS-1 cells at 50 uM measured after 30 hrs by dual luciferase reporter gene assay; format: cell-based; procedure, shortened: as §2
[10] = biological target: Fibroblast growth factor receptor 3 (Homo sapiens) (UniProt P22607); assay: Inhibiton of human FGFR3 at 30 uM
Fibroblast growth factor receptor 3 (Homo sapiens), sequence (P22607 23-806 limits assumed): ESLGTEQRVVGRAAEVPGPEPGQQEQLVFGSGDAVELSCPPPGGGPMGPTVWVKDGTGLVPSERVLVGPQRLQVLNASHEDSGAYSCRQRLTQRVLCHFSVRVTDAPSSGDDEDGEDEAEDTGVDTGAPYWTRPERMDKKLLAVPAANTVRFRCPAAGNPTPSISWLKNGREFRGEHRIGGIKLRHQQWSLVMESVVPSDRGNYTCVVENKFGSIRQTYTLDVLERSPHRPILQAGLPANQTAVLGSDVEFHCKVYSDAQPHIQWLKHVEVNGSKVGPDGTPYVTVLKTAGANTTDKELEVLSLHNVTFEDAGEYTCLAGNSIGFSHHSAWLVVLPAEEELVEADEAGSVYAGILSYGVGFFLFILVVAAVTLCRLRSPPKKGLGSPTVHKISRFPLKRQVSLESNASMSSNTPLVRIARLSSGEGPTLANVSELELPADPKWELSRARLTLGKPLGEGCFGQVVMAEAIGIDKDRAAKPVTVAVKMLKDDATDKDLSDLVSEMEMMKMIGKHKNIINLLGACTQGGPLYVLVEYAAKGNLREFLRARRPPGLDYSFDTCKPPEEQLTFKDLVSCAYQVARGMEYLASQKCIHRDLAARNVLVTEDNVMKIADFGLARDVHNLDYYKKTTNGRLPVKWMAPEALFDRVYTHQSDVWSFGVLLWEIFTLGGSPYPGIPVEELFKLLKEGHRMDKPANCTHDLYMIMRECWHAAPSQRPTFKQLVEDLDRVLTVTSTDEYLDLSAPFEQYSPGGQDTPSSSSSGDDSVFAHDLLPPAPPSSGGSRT
Procedure, shortened: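 48-kinase profiling panel; compounds tested at 30 μM in duplicate.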

[11] = biological target: Homeobox protein Nkx-2.5 (Rattus norvegicus) (UniProt O35767); assay: Inhibition of binding of NKX2-5 to [32P]-double stranded oligonucleotide in neonatal rat ventricular cardiomyocytes at 50 uM measured after 24 hrs by EMSA method; procedure, shortened: as §5
Homeobox protein Nkx-2.5 (Rattus norvegicus), sequence (O35767 whole entry): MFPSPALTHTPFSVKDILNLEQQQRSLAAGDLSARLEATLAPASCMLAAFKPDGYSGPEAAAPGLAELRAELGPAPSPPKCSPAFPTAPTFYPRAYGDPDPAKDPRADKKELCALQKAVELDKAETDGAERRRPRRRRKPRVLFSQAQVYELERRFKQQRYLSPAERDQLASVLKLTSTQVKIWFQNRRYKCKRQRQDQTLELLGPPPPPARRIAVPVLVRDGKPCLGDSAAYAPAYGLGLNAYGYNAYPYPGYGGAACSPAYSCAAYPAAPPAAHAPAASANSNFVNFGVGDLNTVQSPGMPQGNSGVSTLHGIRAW

[12] = Induction of aggregation of compounds at 100 uM by nephalometric method
[13] = Induction of necrosis in neonatal rat ventricular cardiomyocytes assessed as release of adenylate kinase at 50 uM measured after 24 hrs by bioluminescence assay; format: cell-based; conditions: cardiac muscle cell; procedure, shortened: as §4
[14] = Induction of aggregation of compound at 3 to 30 uM by nephalometric method
[15] = biological target: T2, GATA4/NKX2-5 (Rattus norvegicus); assay: Activation of GATA4/NKX2-5 interaction in neonatal rat ventricular cardiomyocytes assessed as increase in basal mRNA level of ANP at 100 uM after 24 hrs by real-time PCR analysis relative to control; procedure, shortened: as §3
[16] = Drug level in mouse embryonic stem cells treated with N-[4-(Diethylamino)phenyl]-5-methyl-3-phenylisoxazole-4-carboxamide at 3 to 5 uM measured after 10 days by HPLC/MS method; format: ADME, cell-based; conditions: embryonic stem cell, 240 h
Procedure, shortened: (§6)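 Mouse embryonic stem cells exposed 5 and 10 days to 3 or 5 μM, with DMSO and EB differentiation medium blanks. Medium extracted with chloroform; cells pelleted, saline-washed twice, sonicated in chloroform. UPLC-ESI(+)-QTOF/MS, BEH C18, 0.1% formic acid water/acetonitrile gradient 7–80% B over 5 min, 0.6 mL/min, 40 °C.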

[17] = Drug level in embryoid body differentiation medium treated with N-[4-(Diethylamino)phenyl]-5-methyl-3-phenylisoxazole-4-carboxamide at 3 to 5 uM measured after 10 days by HPLC/MS method; procedure, shortened: as §6

Row | SMILES | inhibition [1] | IC50 (GATA4/NKX2-5) | inhibition [2] | inhibition [3] | fold change (FC) [4] | inhibition [5] | Activity [6] | Activity [7] | inhibition [8] | inhibition [9] | inhibition [10] | inhibition [11] | Activity [12] | Activity [13] | Activity [14] | fold change (FC) [15] | Drug metabolism [16] | Drug metabolism [17]
1 | CC(C)COC(=O)c1ccc(NC(=O)c2ccncc2)cc1 | Active | 5 µM | inactive | Active |  |  |  |  |  |  |  |  |  |  |  |  |  | 
2 | CCCOc1ccc(/C=N/n2c(S)nnc2-c2ccncc2)cc1 | inactive | 10 µM | Active |  | 4.9 | Active | Non-Toxic | Non-Toxic | 37% | Active | 55% | 29% | Active | Non-Toxic | inactive | 8.6 |  | 
3 | CCNc1ccc(NC(=O)c2c(-c3ccccc3)noc2C)cc1 |  | > 50 µM |  |  |  |  |  |  |  |  |  |  |  |  |  |  | Metabolite_Detected | Metabolite detected
